Measurements published in ChEMBL document CHEMBL4823302, “Evaluation of γ-carboline-phenothiazine conjugates as simultaneous NMDA receptor blockers and cholinesterase inhibitors” (Bioorg Med Chem, 2021).

Key:
[1] = molecular target: T1, Glutamate NMDA receptor; GRIN1/GRIN2A (Homo sapiens, UniProt Q05586+Q12879); experiment: Inhibition of human GluN1-1a/NR2A receptor expressed in transgenic mouse fibroblast cells assessed as inhibition of L-glutamate-induced excitotoxicity by measuring LDH activity by cell based assay
Procedure, shortened: (§1)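 Stably transfected mouse fibroblasts expressing human GluN1-1a/2A or GluN1-1a/2B receptors; excitotoxicity induced with 10 μM L-glutamate plus 10 μM glycine and quantified as LDH activity in medium. Agonists without antagonist defined 100%; agonists plus 100 μM ketamine defined 0%. IC50 ± SD from at least three independent experiments.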

[2] = molecular target: Glutamate NMDA receptor; GRIN1/GRIN2B (Homo sapiens, UniProt Q05586+Q13224); experiment: Inhibition of human GluN1-1a/NR2B receptor expressed in transgenic mouse fibroblast cells assessed as inhibition of L-glutamate-induced excitotoxicity by measuring LDH activity by cell based assay; procedure, shortened: as §1
[3] = molecular target: T2, Acetylcholinesterase (Homo sapiens, UniProt P22303); experiment: Inhibition of recombinant human AChE expressed in HEK293 cells by Ellman's method; type: cell-based
[4] = molecular target: Cholinesterase (Equus caballus, UniProt P81908); experiment: Inhibition of recombinant equine BChE by Ellman's method
[5] = molecular target: T1, Glutamate NMDA receptor; GRIN1/GRIN2A; experiment: Inhibition of human GluN1-1a/NR2A receptor expressed in transgenic mouse fibroblast cells assessed as inhibition of L-glutamate-induced excitotoxicity at 50 uM by measuring LDH activity by cell based assay
Procedure, shortened: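 Mouse fibroblasts stably expressing human GluN1-1a/2A or GluN1-1a/2B receptors were exposed to 10 μM L-glutamate plus glycine with test agent. Excitotoxicity was read as LDH activity in the medium. Agonists alone defined 100%; agonists plus 100 μM ketamine defined 0%. Percent inhibition at the single test concentration came from at least three independent experiments.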

[6] = Solubility of the compound at >= 50 uM; type: physicochemical
[7] = tested on: Glutamate NMDA receptor GRIN1/GRIN2B (Homo sapiens); experiment: Inhibition of human GluN1-1a/NR2B receptor expressed in transgenic mouse fibroblast cells assessed as inhibition of L-glutamate-induced excitotoxicity at 20 uM by measuring LDH activity by cell based assay
[8] = Selectivity ratio of IC50 for recombinant human AChE to IC50 for equine BuChE
[9] = molecular target: T2, Acetylcholinesterase; experiment: Inhibition of recombinant human AChE expressed in HEK293 cells at 20 uM by Ellman's method relative to control; type: cell-based
[10] = molecular target: Cholinesterase (Equus caballus) (UniProt P81908); experiment: Inhibition of recombinant equine BChE at 20 uM by Ellman's method relative to control
Procedure, shortened: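 Ellman assay with equine BChE as enzyme, compound at single concentration as listed; percent inhibition relative to control, measured in triplicate.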

[11] = Solubility of the compound in buffer at > 20 uM; type: physicochemical
[12] = molecular target: T2, Acetylcholinesterase; experiment: Inhibition of recombinant human AChE expressed in HEK293 cells at 50 uM by Ellman's method relative to control; type: cell-based

T2 sequence (P22303 whole entry): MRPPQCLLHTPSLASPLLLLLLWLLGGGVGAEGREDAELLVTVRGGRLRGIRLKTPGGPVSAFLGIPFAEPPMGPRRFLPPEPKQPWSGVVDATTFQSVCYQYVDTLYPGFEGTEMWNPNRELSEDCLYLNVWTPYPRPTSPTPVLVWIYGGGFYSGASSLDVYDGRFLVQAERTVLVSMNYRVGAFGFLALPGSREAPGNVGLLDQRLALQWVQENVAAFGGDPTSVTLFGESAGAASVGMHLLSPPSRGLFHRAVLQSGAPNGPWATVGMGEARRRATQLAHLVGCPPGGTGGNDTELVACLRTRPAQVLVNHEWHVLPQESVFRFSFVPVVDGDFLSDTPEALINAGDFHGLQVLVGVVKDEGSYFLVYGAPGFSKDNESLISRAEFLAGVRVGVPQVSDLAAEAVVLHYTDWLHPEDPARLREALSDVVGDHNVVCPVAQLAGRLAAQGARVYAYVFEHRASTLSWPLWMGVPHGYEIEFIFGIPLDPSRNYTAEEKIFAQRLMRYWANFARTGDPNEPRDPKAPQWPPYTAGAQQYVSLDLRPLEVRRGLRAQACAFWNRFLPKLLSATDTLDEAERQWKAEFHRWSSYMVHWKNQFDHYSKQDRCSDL
Glutamate NMDA receptor; GRIN1/GRIN2B, sequence (Q13224 whole entry, looked up, other chains not shown): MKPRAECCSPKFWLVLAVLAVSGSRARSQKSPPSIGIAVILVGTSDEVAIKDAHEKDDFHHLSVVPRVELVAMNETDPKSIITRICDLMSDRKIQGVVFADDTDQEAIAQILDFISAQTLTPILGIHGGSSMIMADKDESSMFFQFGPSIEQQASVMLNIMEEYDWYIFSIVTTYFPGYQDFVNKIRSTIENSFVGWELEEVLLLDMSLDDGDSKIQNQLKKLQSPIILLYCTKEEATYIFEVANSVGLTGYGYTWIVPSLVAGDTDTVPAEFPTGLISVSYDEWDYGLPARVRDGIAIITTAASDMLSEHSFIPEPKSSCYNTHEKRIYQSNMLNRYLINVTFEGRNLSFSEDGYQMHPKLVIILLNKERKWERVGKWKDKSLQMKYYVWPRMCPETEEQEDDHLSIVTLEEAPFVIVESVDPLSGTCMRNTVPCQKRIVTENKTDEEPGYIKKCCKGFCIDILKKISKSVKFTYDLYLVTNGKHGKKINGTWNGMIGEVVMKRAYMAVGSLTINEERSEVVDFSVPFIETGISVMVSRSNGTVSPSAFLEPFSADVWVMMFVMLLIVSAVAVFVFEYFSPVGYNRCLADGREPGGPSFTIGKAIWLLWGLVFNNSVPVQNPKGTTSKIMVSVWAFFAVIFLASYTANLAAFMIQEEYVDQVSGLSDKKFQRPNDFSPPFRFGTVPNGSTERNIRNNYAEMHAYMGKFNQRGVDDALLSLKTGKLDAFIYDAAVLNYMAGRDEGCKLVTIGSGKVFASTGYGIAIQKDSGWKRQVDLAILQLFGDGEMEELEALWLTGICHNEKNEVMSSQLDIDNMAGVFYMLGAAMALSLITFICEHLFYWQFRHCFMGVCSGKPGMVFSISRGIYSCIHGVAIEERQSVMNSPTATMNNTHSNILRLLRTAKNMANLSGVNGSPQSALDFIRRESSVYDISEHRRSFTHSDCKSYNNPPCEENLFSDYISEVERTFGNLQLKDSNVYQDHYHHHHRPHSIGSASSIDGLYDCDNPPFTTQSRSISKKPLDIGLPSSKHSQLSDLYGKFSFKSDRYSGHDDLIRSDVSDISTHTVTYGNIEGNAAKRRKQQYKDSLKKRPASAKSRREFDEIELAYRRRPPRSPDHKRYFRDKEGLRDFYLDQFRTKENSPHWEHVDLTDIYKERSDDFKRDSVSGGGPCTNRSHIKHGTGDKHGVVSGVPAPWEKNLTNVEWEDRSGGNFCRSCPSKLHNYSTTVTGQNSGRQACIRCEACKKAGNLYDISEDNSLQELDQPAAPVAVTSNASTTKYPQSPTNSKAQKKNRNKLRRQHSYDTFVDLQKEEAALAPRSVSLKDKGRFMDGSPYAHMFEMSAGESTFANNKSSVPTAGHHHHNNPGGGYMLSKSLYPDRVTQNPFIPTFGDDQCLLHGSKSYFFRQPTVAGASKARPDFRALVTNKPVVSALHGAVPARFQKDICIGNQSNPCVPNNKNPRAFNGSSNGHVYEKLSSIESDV
Cholinesterase, sequence (P81908 whole entry): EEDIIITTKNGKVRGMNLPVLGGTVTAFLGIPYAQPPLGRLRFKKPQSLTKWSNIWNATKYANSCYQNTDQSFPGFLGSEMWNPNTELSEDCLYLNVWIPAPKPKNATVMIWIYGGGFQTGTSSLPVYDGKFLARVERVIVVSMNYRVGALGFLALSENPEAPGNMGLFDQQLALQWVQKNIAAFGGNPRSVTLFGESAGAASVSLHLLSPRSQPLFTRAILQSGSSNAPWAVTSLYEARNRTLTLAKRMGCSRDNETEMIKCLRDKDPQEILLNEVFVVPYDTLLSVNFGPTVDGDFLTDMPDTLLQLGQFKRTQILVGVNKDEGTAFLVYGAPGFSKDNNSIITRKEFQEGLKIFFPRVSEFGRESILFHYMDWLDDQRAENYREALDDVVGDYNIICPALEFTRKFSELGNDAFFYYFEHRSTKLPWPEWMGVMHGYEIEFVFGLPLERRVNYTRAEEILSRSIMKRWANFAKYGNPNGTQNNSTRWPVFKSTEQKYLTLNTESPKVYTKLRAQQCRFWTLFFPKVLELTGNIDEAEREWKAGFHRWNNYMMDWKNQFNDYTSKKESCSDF
Cholinesterase (Equus caballus), sequence (P81908 whole entry): as above

Row | SMILES | IC50 [1] | IC50 [2] | IC50 [3] | IC50 [4] | inhibition [5] | solubility [6] | inhibition [7] | Ratio IC50 [8] | inhibition [9] | inhibition [10] | solubility [11] | inhibition [12]
1 | Cc1ccc2c(c1)c1c[n+](C)ccc1n2CCC(=O)N1c2ccccc2Sc2ccccc21 | 900 nM | 500 nM | 1100 nM | 32 nM | – | – | – | – | – | – | – | –
2 | COc1ccc2[nH]c3ccncc3c2c1 | – | – | 49600 nM | 12600 nM | < 50% | Insoluble | < 50% | – | – | – | – | –
3 | COc1ccc2[nH]c3cc[n+](C)cc3c2c1.[I-] | – | – | 14700 nM | 9800 nM | < 50% | Insoluble | < 50% | – | – | – | – | –
4 | COc1cc2c(cc1OC)C(=O)C(CC1CCN(Cc3ccccc3)CC1)C2 (stereo not drawn) | – | – | – | – | < 50% | – | – | – | – | – | – | –
5 | COc1ccc2c(c1)c1c[n+](C)ccc1n2CCC(=O)N1c2ccccc2Sc2ccccc21 | 400 nM | 200 nM | 5300 nM | 41 nM | – | – | – | – | – | – | – | –
6 | Cc1ccc2[nH]c3c(c2c1)CN(Cc1ccccc1)CC3 | – | – | 35100 nM | 1400 nM | < 50% | Insoluble | < 50% | – | – | – | – | –
7 | C[n+]1ccc2c(c1)c1cc(F)ccc1n2CCC(=O)N1c2ccccc2Sc2ccccc21 | 3000 nM | 2100 nM | 2600 nM | 32 nM | – | – | – | – | – | – | – | –
8 | CN1CCc2c(c3ccccc3n2CCCCCCCCCn2c3c(c4ccccc42)CN(C)CC3)C1 | – | – | – | – | < 50% | – | < 50% | – | – | – | – | –
9 | c1ccc2c(c1)[nH]c1ccncc12 | – | – | 21400 nM | 1200 nM | < 50% | Insoluble | – | – | – | – | – | –
10 | O=C(CCn1c2ccncc2c2cc(F)ccc21)N1c2ccccc2Sc2ccccc21 | 1700 nM | 2700 nM | 6200 nM | 8 nM | – | – | – | 775 | – | – | – | –
11 | Fc1ccc2[nH]c3ccncc3c2c1 | – | – | 11400 nM | 550 nM | < 50% | Insoluble | < 50% | – | – | – | – | –
12 | c1ccc2c(c1)Nc1ccccc1S2 [PHENOTHIAZINE] | – | – | – | – | < 50% | – | – | – | < 30% | < 50% | Insoluble | –
13 | Cc1ccc2c(c1)c1cnccc1n2CCC(=O)N1c2ccccc2Sc2ccccc21 | 1300 nM | 1500 nM | 510 nM | 16 nM | – | – | – | – | – | – | – | –
14 | C[n+]1ccc2c(c1)c1ccccc1n2CCCCCCCCCn1c2ccccc2c2c[n+](C)ccc21 | – | – | 0.33 nM | – | – | – | – | – | – | – | – | –
15 | O=C(CCn1c2ccccc2c2cnccc21)N1c2ccccc2Sc2ccccc21 | 4200 nM | 3000 nM | 2300 nM | 8 nM | – | – | – | – | – | – | – | –
16 | CN1CCc2[nH]c3ccccc3c2C1 | – | – | – | 6500 nM | < 50% | Insoluble | < 50% | – | – | – | – | < 50%
17 | COc1ccc2c(c1)c1cnccc1n2CCC(=O)N1c2ccccc2Sc2ccccc21 | 800 nM | 600 nM | 540 nM | 37 nM | – | – | – | – | – | – | – | –
18 | C[n+]1ccc2c(c1)c1ccccc1n2CCC(=O)N1c2ccccc2Sc2ccccc21 | 2400 nM | 1400 nM | 2200 nM | 41 nM | – | – | – | – | – | – | – | –
19 | c1ccc(CN2CCc3[nH]c4ccccc4c3C2)cc1 | – | – | 20400 nM | 6500 nM | < 50% | Insoluble | < 50% | – | – | – | – | –
20 | c1ccc2c(c1)c1cnccc1n2CCCCCCCCCn1c2ccccc2c2cnccc21 | – | – | 80 nM | – | < 50% | – | < 50% | – | – | – | – | –
21 | [Br-].c1ccc(C[n+]2ccc3[nH]c4ccccc4c3c2)cc1 | – | – | 8600 nM | 1900 nM | < 50% | Insoluble | < 50% | – | – | – | – | –
22 | O=C(CCn1c2ccccc2c2c[n+](Cc3ccccc3)ccc21)N1c2ccccc2Sc2ccccc21 | 1000 nM | 900 nM | 2200 nM | 11 nM | – | – | – | – | – | – | – | –
23 | Cn1ccc2nc3ccccc3c-2c1.I | – | – | 8700 nM | 890 nM | < 50% | Insoluble | < 50% | – | – | – | – | –
24 | Fc1ccc2[nH]c3c(c2c1)CN(Cc1ccccc1)CC3 | – | – | 17600 nM | 2100 nM | < 50% | Insoluble | < 50% | – | – | – | Insoluble | –
25 | Cc1ccc2[nH]c3cc[n+](C)cc3c2c1.[I-] | – | – | 9100 nM | 5500 nM | < 50% | Insoluble | < 50% | – | – | – | – | –
26 | CN1CCc2c(c3ccccc3n2CCC(=O)N2c3ccccc3Sc3ccccc32)C1 | – | – | 7800 nM | 170 nM | < 50% | Insoluble | < 50% | – | – | – | – | –
27 | Cc1ccc2[nH]c3ccncc3c2c1 | – | – | 35400 nM | 1400 nM | < 50% | Insoluble | < 50% | – | – | – | – | –
28 | COc1ccc2[nH]c3c(c2c1)CN(Cc1ccccc1)CC3 | – | – | 52700 nM | 6300 nM | < 50% | Insoluble | < 50% | – | – | – | – | –
29 | C[n+]1ccc2[nH]c3ccc(F)cc3c2c1.[I-] | – | – | 1900 nM | 2700 nM | < 50% | Insoluble | < 50% | – | – | – | – | –
